ChEMBL document CHEMBL1938262, “A specific protein disorder catalyzer of HIV-1 Nef” (Bioorg Med Chem, 2011)
Calls of active or inactive are those of the source. The calls are words filed in the database; no cut-off is given here.

Legend:
[1] = Solubility of the compound; assay type: physicochemical
[2] = Inhibition of HIV1 Nef (56-206)/SH3 domain of GST-Hck expressed in Escherichia coli BL21 DE3 complex formation at […] after 1 hr by high-mass MALDI TOF analysis
Outline: (§1)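 Nef core (56–206) and Hck SH3 were expressed in E. coli BL21 DE3 as GST fusions, thrombin-cleaved and gel-filtered. Nef was preincubated 1 h at rt with compound from DMSO stocks (up to 5 mM stock), then SH3-Hck was added for 1 h at rt. Samples were cross-linked 1 h, mixed with sinapinic acid matrix and analysed by high-mass MALDI-TOF in triplicate. IC50 comes from % complex versus log concentration.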

[3] = Inhibition of HIV1 Nef (56-206)/SH3 domain of GST-Hck expressed in Escherichia coli BL21 DE3 complex formation after 1 hr by high-mass MALDI TOF analysis; outline: as §1
[4] = Induction of HIV1 GST-Nef-mVenus proteolysis after 30 mins preincubation measured after 60 mins by cleavage enzyme-cytometric bead array method in presence of HIV1 protease; parameters: species or system Human immunodeficiency virus 1
Outline: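 CE-CBA: a GST-Nef-mVenus reporter is immobilized on anti-GST antibody beads and cleaved by HIV protease. Cleavage is followed as loss of bead fluorescence by flow cytometry. Values are normalized to the DMSO control (0% cleavage) and intrinsic bead fluorescence (100%). Relative EC50 is reported as mean ± SEM of three independent experiments.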

[5] = Cytotoxicity against african green monkey COS7 cells assessed as cell viability up to 40 uM after 70 hrs; assay type: cell-based, COS-7; details: chlorocebus aethiops, read-out: Activity
[6] = test system: Protein Nef (Human immunodeficiency virus type 1); assay: Decrease in aggregation temperature of HIV1 His-tagged Nef at 10 to 200 uM by thermal protein denaturation assay (reference value: 58.83 +/- 0.25 degC)

| solubility [1] | inhibition [2] | IC50 [3] [µM] | EC50 [4] [µM] | T [6] [°C] | Structure (SMILES) | viability at 70 h [5] [%] |
| --- | --- | --- | --- | --- | --- | --- |
| Insoluble |  |  |  |  | COC(=O)c1cccc(NC(=O)COc2ccc(-c3ccc(C(C)(C)C)cc3)cc2)c1 |  |
|  | Active | > 50 | 109 | 50.3 | CC(C)(C)c1ccc(OCC(=O)Nc2cccc(C(=O)O)c2)cc1 | 86.6 |
| Insoluble | Active | 15.9 | 34.3 |  | CC(C)(C)c1ccc(-c2ccc(OCC(=O)Nc3cccc(C(=O)O)c3)cc2)cc1 | 73 |
